Measured values taken from publication PMC5696082 (Analytical biochemistry, 2017).
Values belong to the molecule of their own block, whether it stands above or below them.

Key:
[1] = Fluorophore characterization; type: physicochemical; conditions: for Maximum λemm / Maximum λexc / Relative Fluorescence Intensity: 37°C, phosphate buffer 100 mM pH 8, 0.1 mg/mL BSA, 1% DMSO
In short: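 Fluorophores dissolved in 100 mM phosphate buffer, pH 8, 0.1 mg/mL BSA, 1% DMSO, at 37°C. Excitation and emission maxima found by scanning fluorescence intensity at 2 nm steps on a plate spectrophotometer. Relative intensity expressed as RFU per nmol.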

[2] = Background hydrolysis of substrates in phosphate buffer; type: physicochemical; conditions: phosphate buffer 100 mM, pH 8, 0.1 mg/mL BSA
Kinetic properties [3] = substrate: CCCCC(C)CCC(=O)Nc1ccc(OC)nc1C; assay: Kinetic properties; type: biochemical, human; conditions: 37°C, pH 8
Kinetic properties [4] = substrate: COc1ccc2cc(C(C#N)OC(C)=O)ccc2c1; assay: Kinetic properties; type: biochemical, human; conditions: 37°C, pH 8
[5] = other: hCE2, 6 substrate concentrations 3.13-100 µM
[6] = other: hCE1, 6 substrate concentrations 3.13-100 µM

Molecule: COc1nc(C)ccc1N [V, 2-methyl-5-amino-6-methoxypyridine]
Fluorescence, fold less than I [1]: 4 fold | Maximum λemm [1]: 364 nm | Maximum λexc [1]: 292 nm | Relative Fluorescence Intensity [1]: 1,100 RFU/nmol

Molecule: COc1ccc(N)c(C)n1 [I, 2-methoxy-5-amino-6-methylpyridine]
Maximum λemm [1]: 394 nm | Maximum λexc [1]: 304 nm | Relative Fluorescence Intensity [1]: 4,400 RFU/nmol

Molecule: COc1ccc(N)cn1 [II, 2-methoxy-5-aminopyridine]
Maximum λemm [1]: 398 nm | Maximum λexc [1]: 304 nm | Relative Fluorescence Intensity [1]: 3,100 RFU/nmol

B1: hCE2 (Homo sapiens) (protein)
chain: QDSASPIRTTHTGQVLGSLVHVKGANAGVQTFLGIPFAKPPLGPLRFAPPEPPESWSGVRDGTTHPAMCLQDLTAVESEFLSQFNMTFPSDSMSEDCLYLSIYTPAHSHEGSNLPVMVWIHGGALVFGMASLYDGSMLAALENVVVVIIQYRLGVLGFFSTGDKHATGNWGYLDQVAALRWVQQNIAHFGGNPDRVTIFGESAGGTSVSSLVVSPISQGLFHGAIMESGVALLPGLIASSADVISTVVANLSACDQVDSEALVGCLRGKSKEEILAINKPFKMIPGVVDGVFLPRHPQELLASADFQPVPSIVGVNNNEFGWLIPKVMRIYDTQKEMDREASQAALQKMLTLLMLPPTFGDLLREEYIGDNGDPQTLQAQFQEMMADSMFVIPALQVAHFQCSRAPVYFYEFQHQPSWLKNIRPPHMKADHGDELPFVFRSFFGGNYIKFTEEEEQLSRKMMKYWANFARNGNPNGEGLPHWPLFDQEEQYLQLNLQPAVGRALKAHRLQFWKKALPQKIQELEEPEERHTEL
Vmax (Kinetic properties [3]; [5]): 0.004 µmol/min/mg | Vmax/Km (Kinetic properties [3]; [5]): 450 µL/min/mg | Vmax (Kinetic properties [4]; [5]): 9.6 µmol/min/mg | Vmax/Km (Kinetic properties [4]; [5]): 1.2e+06 µL/min/mg

B2: hCE1 (Homo sapiens) (protein)
chain: GHPSSPPVVDTVHGKVLGKFVSLEGFAQPVAIFLGIPFAKPPLGPLRFTPPQPAEPWSFVKNATSYPPMCTQDPKAGQLLSELFTNRKENIPLKLSEDCLYLNIYTPADLTKKNRLPVMVWIHGGGLMVGAASTYDGLALAAHENVVVVTIQYRLGIWGFFSTGDEHSRGNWGHLDQVAALRWVQDNIASFGGNPGSVTIFGESAGGESVSVLVLSPLAKNLFHRAISESGVALTSVLVKKGDVKPLAEQIAITAGCKTTTSAVMVHCLRQKTEEELLETTLKMKFLSLDLQGDPRESQPLLGTVIDGMLLLKTPEELQAERNFHTVPYMVGINKQEFGWLIPMQLMSYPLSEGQLDQKTAMSLLWKSYPLVCIAKELIPEATEKYLGGTDDTVKKKDLFLDLIADVMFGVPSVIVARNHRDAGAPTYMYEFQYRPSFSSDMKPKTVIGDHGDELFSVFGAPFLKEGASEEEIRLSKMVMKFWANFARNGNPNGEGLPHWPEYNQKEGYLQIGANTQAAQKLKDKEVAFWTNLFAKKAVEKPPQTEHIEL
Vmax (Kinetic properties [3]; [6]): 0.48 µmol/min/mg | Vmax/Km (Kinetic properties [3]; [6]): 17000 µL/min/mg | Vmax (Kinetic properties [4]; [6]): 1.4 µmol/min/mg | Vmax/Km (Kinetic properties [4]; [6]): 280000 µL/min/mg

The remaining lines, values ahead:

Rate of background hydrolysis [2]: 610 pmol/min
Molecule: CC(=O)Oc1ccc([N+](=O)[O-])cc1 [4-NPA, 4-nitrophenyl acetate]

Maximum λemm [1]: 462 nm | Maximum λexc [1]: 320 nm | Relative Fluorescence Intensity [1]: 2,600 RFU/nmol
Molecule: COc1ccc2cc(C=O)ccc2c1 [VI, 6-methoxynaphthaldehyde]
